Laboratory results as given in ChEMBL document CHEMBL1147110, “Antifungal drug susceptibility profile of Pichia anomala isolates from patients presenting with nosocomial fungemia” (2007).

Experiments:
Assay type in all cases: functional
[1] = tested on: Wickerhamomyces anomalus; test: Antimicrobial susceptibility of Pichia anomala from nosocomial fungemia patient assessed as percent susceptible isolates at 0.25 ug/ml by EUCAST method
Procedure, shortened: (§1)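 58 P. anomala isolates (52 unrelated bloodstream isolates from Brazil, Argentina and Spain; 6 from unknown US clinical specimens). EUCAST broth microdilution, 24 h incubation, spectrophotometric reading at 530 nm. The MIC endpoint was ≥95% inhibition versus the drug-free control for the polyene and ≥50% for azoles and the echinocandin. Cumulative % of isolates inhibited at each MIC was recorded.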

[2] = tested on: Wickerhamomyces anomalus; test: Antimicrobial susceptibility of Pichia anomala from nosocomial fungemia patient assessed as percent susceptible isolates at 8 ug/ml by CLSI method
Procedure, shortened: as §1, with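 “CLSI” for “EUCAST”, “48” for “24”, “read” for “spectrophotometric reading”, “well” for “control”, “recorded, with susceptibility assigned by CLSI interpretive criteria.” for “recorded.”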

[3] = tested on: Wickerhamomyces anomalus; test: Antimicrobial susceptibility of Pichia anomala from nosocomial fungemia patient assessed as percent susceptible isolates at 0.03 ug/ml by EUCAST method
Procedure, shortened: (§2)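 EUCAST broth microdilution on the same 58 P. anomala isolates (52 bloodstream isolates from Brazil, Argentina and Spain; 6 from USA). MICs were read spectrophotometrically at 530 nm after 24 h incubation. Endpoints were complete or nearly complete (≥95%) inhibition for amphotericin B, and ≥50% inhibition for azoles and caspofungin, relative to drug-free control. Isolates were tallied as cumulative % per MIC.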

[4] = tested on: Wickerhamomyces anomalus; test: Antimicrobial susceptibility of Pichia anomala from nosocomial fungemia patient assessed as percent susceptible isolates at 2 ug/ml by EUCAST method; procedure, shortened: as §1
[5] = tested on: Wickerhamomyces anomalus; test: Antimicrobial susceptibility of Pichia anomala from nosocomial fungemia patient assessed as percent susceptible isolates at 1 ug/ml by EUCAST method; procedure, shortened: as §2
[6] = tested on: Wickerhamomyces anomalus; test: Antimicrobial susceptibility of Pichia anomala from nosocomial fungemia patient assessed as percent susceptible isolates by CLSI method
Procedure, shortened: as §1, with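 “CLSI” for “EUCAST”, “48” for “24”, “read” for “spectrophotometric reading”, “well” for “control”, “recorded, with susceptibility assigned by CLSI interpretive criteria.” for “recorded.”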

[7] = tested on: Wickerhamomyces anomalus; test: Antimicrobial susceptibility of Pichia anomala from nosocomial fungemia patient assessed as percent susceptible isolates at 0.5 ug/ml by EUCAST method; procedure, shortened: as §2
[8] = tested on: Wickerhamomyces anomalus; test: Antimicrobial susceptibility of Pichia anomala from nosocomial fungemia patient assessed as percent susceptible isolates at 0.5 ug/ml by CLSI method
Procedure, shortened: as §1, with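 “CLSI” for “EUCAST”, “48” for “24”, “read” for “spectrophotometric reading”, “well” for “control”, “recorded, with susceptibility assigned by CLSI interpretive criteria.” for “recorded.”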

[9] = tested on: Wickerhamomyces anomalus; test: Antimicrobial susceptibility of Pichia anomala from nosocomial fungemia patient assessed as percent susceptible isolates at 0.015 ug/ml by CLSI method
Procedure, shortened: (§3)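 CLSI broth microdilution on 58 P. anomala isolates: 52 unrelated bloodstream isolates (36 Brazil, 13 Argentina, 3 Spain) and 6 from unknown clinical specimens (USA). Fluconazole was tested at 0.12–64 µg/ml. MICs were read spectrophotometrically at 530 nm after 48 h. Endpoints were ≥95% inhibition vs drug-free control for amphotericin B, and ≥50% for azoles and caspofungin. Results are given as cumulative % of isolates at each MIC.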

[10] = tested on: Wickerhamomyces anomalus; test: Antimicrobial susceptibility of Pichia anomala from nosocomial fungemia patient assessed as percent susceptible isolates at 1 ug/ml by CLSI method; procedure, shortened: as §3
[11] = tested on: Wickerhamomyces anomalus; test: Antimicrobial susceptibility of Pichia anomala from nosocomial fungemia patient assessed as percent susceptible isolates at 2 ug/ml by CLSI method
Procedure, shortened: as §1, with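 “CLSI” for “EUCAST”, “48” for “24”, “read” for “spectrophotometric reading”, “well” for “control”, “recorded, with susceptibility assigned by CLSI interpretive criteria.” for “recorded.”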

[12] = tested on: Wickerhamomyces anomalus; test: Antimicrobial susceptibility of Pichia anomala from nosocomial fungemia patient assessed as percent susceptible isolates at 4 ug/ml by EUCAST method; procedure, shortened: as §1
[13] = tested on: Wickerhamomyces anomalus; test: Antimicrobial susceptibility of Pichia anomala from nosocomial fungemia patient assessed as percent susceptible isolates at 0.25 ug/ml by CLSI method; procedure, shortened: as §3
[14] = tested on: Wickerhamomyces anomalus; test: Antimicrobial susceptibility of Pichia anomala from nosocomial fungemia patient assessed as percent susceptible isolates at 0.12 ug/ml by EUCAST method; procedure, shortened: as §2
[15] = tested on: Wickerhamomyces anomalus; test: Antimicrobial susceptibility of Pichia anomala from nosocomial fungemia patient assessed as percent susceptible isolates at 4 ug/ml by CLSI method
Procedure, shortened: as §1, with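 “CLSI” for “EUCAST”, “48” for “24”, “read” for “spectrophotometric reading”, “well” for “control”, “recorded, with susceptibility assigned by CLSI interpretive criteria.” for “recorded.”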

[16] = tested on: Wickerhamomyces anomalus; test: Antimicrobial susceptibility of Pichia anomala from nosocomial fungemia patient assessed as percent susceptible isolates at 0.06 ug/ml by EUCAST method; procedure, shortened: as §2
[17] = tested on: Wickerhamomyces anomalus; test: Antimicrobial susceptibility of Pichia anomala from nosocomial fungemia patient assessed as percent susceptible isolates at 8 ug/ml by EUCAST method; procedure, shortened: as §1
[18] = tested on: Wickerhamomyces anomalus; test: Antimicrobial susceptibility of Pichia anomala from nosocomial fungemia patient assessed as percent susceptible isolates at 16 ug/ml by CLSI method
Procedure, shortened: as §1, with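 “CLSI” for “EUCAST”, “48” for “24”, “read” for “spectrophotometric reading”, “well” for “control”, “recorded, with susceptibility assigned by CLSI interpretive criteria.” for “recorded.”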

[19] = tested on: Wickerhamomyces anomalus; test: Antimicrobial susceptibility of Pichia anomala from nosocomial fungemia patient assessed as percent susceptible isolates at 0.12 ug/ml by CLSI method
Procedure, shortened: as §1, with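 “CLSI” for “EUCAST”, “48” for “24”, “read” for “spectrophotometric reading”, “well” for “control”, “recorded, with susceptibility assigned by CLSI interpretive criteria.” for “recorded.”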

[20] = tested on: Wickerhamomyces anomalus; test: Antimicrobial susceptibility of Pichia anomala from nosocomial fungemia patient assessed as percent susceptible isolates by EUCAST method; procedure, shortened: as §2
[21] = tested on: Wickerhamomyces anomalus; test: Antimicrobial susceptibility of Pichia anomala from nosocomial fungemia patient assessed as percent susceptible isolates at 0.06 ug/ml by CLSI method; procedure, shortened: as §3
[22] = tested on: Wickerhamomyces anomalus; test: Antimicrobial susceptibility of Pichia anomala from nosocomial fungemia patient assessed as percent susceptible isolates at 0.03 ug/ml by CLSI method; procedure, shortened: as §3
[23] = tested on: Wickerhamomyces anomalus; test: Antimicrobial susceptibility of Pichia anomala from nosocomial fungemia patient assessed as percent susceptible isolates at 16 ug/ml by EUCAST method; procedure, shortened: as §1
[24] = tested on: Wickerhamomyces anomalus; test: Antimicrobial susceptibility of Pichia anomala from nosocomial fungemia patient assessed as percent susceptible isolates at 0.015 ug/ml by EUCAST method; procedure, shortened: as §2

Structure (SMILES)	Activity [1]	Activity [3]	Activity [5]	Activity [6]	Activity [7]	Cumulative percent of isolates inhibited [8]	Activity [9]	Activity [10]	Activity [14]	Activity [16]	Activity [19]	Activity [20]	Activity [24]	Cumulative percent of isolates inhibited [13]	Cumulative percent of isolates inhibited [21]	Cumulative percent of isolates inhibited [22]	also measured
OC(Cn1cncn1)(Cn1cncn1)c1ccc(F)cc1F [FLUCONAZOLE]	0%	0%	0%	96.6%	0%	0%	0%	0%	0%	0%	0%	93%	0%				Activity [2]: 93%; Activity [4]: 22.4%; Activity [11]: 15.5%; Activity [12]: 55.1%; Activity [13]: 0%; Activity [15]: 56.8%; Activity [17]: 96.5%; Activity [18]: 100%; Activity [21]: 0%; Activity [22]: 0%; Activity [23]: 100%
CCC(C)n1ncn(-c2ccc(N3CCN(c4ccc(OCC5COC(Cn6cncn6)(c6ccc(Cl)cc6Cl)O5)cc4)CC3)cc2)c1=O (stereo not given) [ITRACONAZOLE]	91.2%	0%	100%	36.2%	98.2%	96.5%	1.7%	100%	39.5%	7%	36.1%	39.6%	0%	74.1%	12%	0%	
C[C@@H]1[C@H](O)[C@@H](C)/C=C/C=C/C=C/C=C/C=C/C=C/C=C/[C@H](O[C@@H]2O[C@H](C)[C@@H](O)[C@H](N)[C@@H]2O)C[C@@H]2O[C@](O)(C[C@@H](O)C[C@@H](O)[C@H](O)CC[C@@H](O)C[C@@H](O)CC(=O)O[C@H]1C)C[C@H](O)[C@H]2C(=O)O [AMPHOTERICIN B]	55.1%	0%	100%	100%	94.7%	88%	0%	100%	15.5%	0%	12%	100%	0%	36%	0%	0%	
CC[C@H](C)C[C@H](C)CCCCCCCCC(=O)N[C@H]1C[C@@H](O)[C@@H](NCCN)NC(=O)[C@@H]2[C@@H](O)CCN2C(=O)[C@H]([C@H](O)CCN)NC(=O)[C@H]([C@H](O)[C@@H](O)c2ccc(O)cc2)NC(=O)[C@@H]2C[C@@H](O)CN2C(=O)[C@H]([C@@H](C)O)NC1=O [CASPOFUNGIN]		12%		100%			0%		100%	70.6%	84.5%	100%	0%	100%	17.2%	1.7%	
C[C@@H](c1ncncc1F)[C@](O)(Cn1cncn1)c1ccc(F)cc1F [VORICONAZOLE]	100%	3.4%		100%		100%	0%		65.5%	29.3%	39.6%	100%	0%	96.5%	18.9%	3.4%	
